Assays:
Rattus norvegicus [1] = organism: Rattus norvegicus; experiment: Ratio of regional brain distribution of [18F]-ACF radiolabeled compound in rat striatum to that of cerebellum after 120 min; type: ADME, organism-based; conditions: in vivo, 2 h
In short: (§1)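 Rats (three per group) under ether anesthesia got 30 μCi tracer in 0.2 mL saline into the femoral vein and were killed by cardiac excision at the stated time. Cortex, striatum, hippocampus, cerebellum, hypothalamus and the rest of brain were dissected, weighed and gamma counted. %dose/g was taken against counts of a diluted initial dose. Regional ratios are each region's %dose/g over cerebellum's. Mean ± SD.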

Rattus norvegicus [2] = organism: Rattus norvegicus; experiment: Organ distribution of [18F]ACF radiolabeled compound in rat lung after 120 min; type: ADME, organism-based; conditions: in vivo, 2 h
In short: (§2)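 Rats, three per time point, under ether anesthesia; 30 μCi tracer in 0.2 mL saline injected into femoral vein. Sacrificed by cardiac excision under ether at 2, 30, 60, 120 or 240 min. Organs removed, weighed and counted; % dose/organ calculated against counts of 1% of initial dose counted at the same time. Average of three rats ± SD.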

Rattus norvegicus [3] = experiment: Ratio of effect of pretreatment with (+)-McN5652 with a dose of 2 mg/kg (i.v.) on specific binding of [18F]ACF in rat brain striatum to that of cerebellum; type: ADME, organism-based; parameters: dose 2 mg/kg, route intravenous; conditions: in vivo, iv
In short: (§3)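 Rats (three per point) pretreated iv with competing drug at 2 mg/kg or saline (control) 5 min before iv [18F]ACF (50 μCi). At 1 h post tracer, brain regions (cortex, striatum, hippocampus, cerebellum, hypothalamus, remainder) dissected, weighed, counted as % dose/g and expressed as ratio to cerebellum. Average ± SD; ANOVA with Dunnett's test vs saline controls, p < 0.05.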

Rattus norvegicus [4] = organism: Rattus norvegicus; experiment: Organ distribution of [18F]-ACF radiolabeled compound in rat heart after 240 min; type: ADME, organism-based; conditions: in vivo, 4 h
In short: (§4)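 Under ether anesthesia, 30 μCi no-carrier-added tracer in 0.2 mL saline injected into the femoral vein. Rats killed by cardiac excision at the stated time. Organs were removed, weighed and counted; % dose/organ was calculated against counts of a 1% initial-dose standard. Three rats per time, average ± SD.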

Rattus norvegicus [5] = organism: Rattus norvegicus; experiment: Ratio of regional brain distribution of [18F]ACF radiolabeled compound in rat cortex to that of cerebellum after 30 min; type: ADME, organism-based; conditions: in vivo, 0.5 h; in short: as §1
Rattus norvegicus [6] = organism: Rattus norvegicus; experiment: Ratio of regional brain distribution of [18F]-ACF radiolabeled compound in rat remainder to that of cerebellum after 120 min; type: ADME, organism-based; conditions: in vivo, 2 h; in short: as §1
Rattus norvegicus [7] = organism: Rattus norvegicus; experiment: Organ distribution of [18F]-ACF radiolabeled compound in rat spleen after 30 min; type: ADME, organism-based; conditions: in vivo, 0.5 h; in short: as §4
Rattus norvegicus [8] = organism: Rattus norvegicus; experiment: Organ distribution of [18F]ACF radiolabeled compound in rat blood after 30 min; type: ADME, organism-based; conditions: in vivo, 0.5 h; in short: as §2
Rattus norvegicus [9] = organism: Rattus norvegicus; experiment: Organ distribution of [18F]-ACF radiolabeled compound in rat lung after 60 min; type: ADME, organism-based; conditions: in vivo, 1 h; in short: as §4
Rattus norvegicus [10] = organism: Rattus norvegicus; experiment: Ratio of regional brain distribution of [18F]-ACF radiolabeled compound in rat striatum to that of cerebellum after 240 min; type: ADME, organism-based; conditions: in vivo, 4 h; in short: as §1
Rattus norvegicus [11] = organism: Rattus norvegicus; experiment: Ratio of regional brain distribution of [18F]ACF radiolabeled compound in rat striatum to that of cerebellum after 30 min; type: ADME, organism-based; conditions: in vivo, 0.5 h; in short: as §1
Rattus norvegicus [12] = organism: Rattus norvegicus; experiment: Organ distribution of [18F]-ACF radiolabeled compound in rat kidney after 240 min; type: ADME, organism-based; conditions: in vivo, 4 h; in short: as §4
Rattus norvegicus [13] = organism: Rattus norvegicus; experiment: Regional brain distribution of [18F]ACF radiolabeled compound in rat hippocampus after 240 min; type: ADME, organism-based; conditions: in vivo, 4 h; in short: as §1
Rattus norvegicus [14] = organism: Rattus norvegicus; experiment: Regional brain distribution of [18F]-ACF radiolabeled compound in rat remainder (rest of brain) after 240 min; type: ADME, organism-based; conditions: in vivo, 4 h; in short: as §1
Rattus norvegicus [15] = experiment: Effect of pretreatment with (+)-McN5652 with a dose of 2 mg/kg (i.v.) on specific binding of [18F]ACF in rat brain cortex; type: ADME, organism-based; parameters: dose 2 mg/kg, route intravenous; conditions: in vivo, iv
In short: (§5)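 Rats pretreated iv with drug (2 mg/kg) or saline 5 min before iv [18F]ACF (50 μCi). Sacrificed 1 h after tracer. Brain regions were dissected, weighed and counted, and % dose/g was calculated against a diluted initial dose. Drug-treated rats were compared with saline controls by ANOVA/Dunnett's test (p<0.05). Three rats per point, average ± SD.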

Rattus norvegicus [16] = experiment: Ratio of effect of pretreatment with (+)-McN5652 with a dose of 2 mg/kg (i.v.) on specific binding of [18F]ACF in rat brain hypothalamus to that of cerebellum; type: ADME, organism-based; parameters: dose 2 mg/kg, route intravenous; conditions: in vivo, iv; in short: as §3
Rattus norvegicus [17] = experiment: Effect of pretreatment with nisoxatine with a dose of 2 mg/kg (i.v.) on specific binding of [18F]ACF in rat brain hypothalamus; type: ADME, organism-based; parameters: dose 2 mg/kg, route intravenous; conditions: in vivo, iv; in short: as §5
Rattus norvegicus [18] = experiment: Effect of pretreatment with methylphenidate with a dose of 2 mg/kg (i.v.) on specific binding of [18F]ACF in rat brain cortex; type: ADME, organism-based; parameters: dose 2 mg/kg, route intravenous; conditions: in vivo, iv; in short: as §5
Rattus norvegicus [19] = organism: Rattus norvegicus; experiment: Ratio of regional brain distribution of [18F]ACF radiolabeled compound in rat remainder to that of cerebellum after 60 min; type: ADME, organism-based; conditions: in vivo, 1 h; in short: as §1
Rattus norvegicus [20] = organism: Rattus norvegicus; experiment: Organ distribution of [18F]-ACF radiolabeled compound in rat kidney after 60 min; type: ADME, organism-based; conditions: in vivo, 1 h; in short: as §4
Rattus norvegicus [21] = experiment: Effect of pretreatment with methylphenidate with a dose of 2 mg/kg (i.v.) on specific binding of [18F]ACF in rat brain blood; type: ADME, organism-based; parameters: dose 2 mg/kg, route intravenous; conditions: in vivo, iv; in short: as §5
Rattus norvegicus [22] = organism: Rattus norvegicus; experiment: Organ distribution of [18F]-ACF radiolabeled compound in rat lung after 240 min; type: ADME, organism-based; conditions: in vivo, 4 h; in short: as §4
Rattus norvegicus [23] = experiment: Ratio of effect of pretreatment with methylphenidate with a dose of 2 mg/kg (i.v.) on specific binding of [18F]ACF in rat brain hippocampus to that of cerebellum; type: ADME, organism-based; parameters: dose 2 mg/kg, route intravenous; conditions: in vivo, iv; in short: as §3
Rattus norvegicus [24] = experiment: Effect of pretreatment with methylphenidate with a dose of 2 mg/kg (i.v.) on specific binding of [18F]ACF in rat brain hypothalamus; type: ADME, organism-based; parameters: dose 2 mg/kg, route intravenous; conditions: in vivo, iv; in short: as §5
Rattus norvegicus [25] = organism: Rattus norvegicus; experiment: Organ distribution of [18F]ACF radiolabeled compound in rat kidney after 2 min; type: ADME, organism-based; conditions: in vivo; in short: as §2
Rattus norvegicus [26] = organism: Rattus norvegicus; experiment: Organ distribution of [18F]-ACF radiolabeled compound in rat liver after 60 min; type: ADME, organism-based; conditions: in vivo, 1 h; in short: as §4
Rattus norvegicus [27] = organism: Rattus norvegicus; experiment: Organ distribution of [18F]-ACF radiolabeled compound in rat muscle after 120 min; type: ADME, organism-based, Muscle tissue; conditions: in vivo, 2 h; in short: as §4
Rattus norvegicus [28] = experiment: Ratio of effect of pretreatment with nisoxatine with a dose of 2 mg/kg (i.v.) on specific binding of [18F]ACF in rat brain remainder to that of cerebellum; type: ADME, organism-based; parameters: dose 2 mg/kg, route intravenous; conditions: in vivo, iv; in short: as §3
Rattus norvegicus [29] = organism: Rattus norvegicus; experiment: Ratio of regional brain distribution of [18F]-ACF radiolabeled compound in rat cortex to that of cerebellum after 120 min; type: ADME, organism-based; conditions: in vivo, 2 h
In short: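 Rats, three per time point, given 30 μCi tracer in 0.2 mL saline into femoral vein under ether anesthesia; killed at 2, 30, 60, 120 or 240 min. Cortex, striatum, hippocampus, cerebellum, hypothalamus and rest of brain dissected, weighed, counted; % dose/g against diluted initial dose, then each region divided by cerebellum. Average of three rats ± SD.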

Rattus norvegicus [30] = organism: Rattus norvegicus; experiment: Ratio of regional brain distribution of [18F]ACF radiolabeled compound in rat cortex to that of cerebellum after 2 min; type: ADME, organism-based; conditions: in vivo; in short: as §1
Rattus norvegicus [31] = organism: Rattus norvegicus; experiment: Regional brain distribution of [18F]-ACF radiolabeled compound in rat hippocampus after 30 min; type: ADME, organism-based; conditions: in vivo, 0.5 h; in short: as §1
Rattus norvegicus [32] = organism: Rattus norvegicus; experiment: Organ distribution of [18F]ACF radiolabeled compound in rat brain after 2 min; type: ADME, organism-based; conditions: in vivo; in short: as §2
Rattus norvegicus [33] = experiment: Ratio of effect of pretreatment with nisoxatine with a dose of 2 mg/kg (i.v.) on specific binding of [18F]-ACF in rat brain hippocampus to that of cerebellum; type: ADME, organism-based; parameters: dose 2 mg/kg, route intravenous; conditions: in vivo, iv; in short: as §3
Rattus norvegicus [34] = experiment: Effect of pretreatment with methylphenidate with a dose of 2 mg/kg (i.v.) on specific binding of [18F]ACF in rat brain hippocampus; type: ADME, organism-based; parameters: dose 2 mg/kg, route intravenous; conditions: in vivo, iv; in short: as §5
Rattus norvegicus [35] = organism: Rattus norvegicus; experiment: Regional brain distribution of [18F]ACF radiolabeled compound in rat hippocampus after 60 min; type: ADME, organism-based; conditions: in vivo, 1 h; in short: as §1

Ratio (Rattus norvegicus [1]): 2.97
Dose/g (Rattus norvegicus [2]): 0.32 % dose/organ
Ratio (Rattus norvegicus [3]): 1.48
Dose/g (Rattus norvegicus [4]): 0.04 % dose/organ
Ratio (Rattus norvegicus [5]): 1.69
Ratio (Rattus norvegicus [6]): 2.34
Dose/g (Rattus norvegicus [7]): 0.29 % dose/organ
Dose/g (Rattus norvegicus [8]): 4.52 % dose/organ
Dose/g (Rattus norvegicus [9]): 0.73 % dose/organ
Ratio (Rattus norvegicus [10]): 2.35
Ratio (Rattus norvegicus [11]): 2.06
Dose/g (Rattus norvegicus [12]): 0.51 % dose/organ
Dose/g (Rattus norvegicus [13]): 0.04%
Dose/g (Rattus norvegicus [14]): 0.03%
Dose/g (Rattus norvegicus [15]): 0.24%
Ratio (Rattus norvegicus [16]): 1.36
Dose/g (Rattus norvegicus [17]): 0.55%
Dose/g (Rattus norvegicus [18]): 0.35%
Ratio (Rattus norvegicus [19]): 2.56
Dose/g (Rattus norvegicus [20]): 1.38 % dose/organ
Dose/g (Rattus norvegicus [21]): 0.28%
Dose/g (Rattus norvegicus [22]): 0.15 % dose/organ
Ratio (Rattus norvegicus [23]): 2.5
Dose/g (Rattus norvegicus [24]): 0.52%
Dose/g (Rattus norvegicus [25]): 6.97 % dose/organ
Dose/g (Rattus norvegicus [26]): 10.3 % dose/organ
Dose/g (Rattus norvegicus [27]): 4.02 % dose/organ
Ratio (Rattus norvegicus [28]): 2.17
Ratio (Rattus norvegicus [29]): 1.77
Ratio (Rattus norvegicus [30]): 1.84
Dose/g (Rattus norvegicus [31]): 0.7%
Dose/g (Rattus norvegicus [32]): 3.27 % dose/organ
Ratio (Rattus norvegicus [33]): 2.44
Dose/g (Rattus norvegicus [34]): 0.43%
Dose/g (Rattus norvegicus [35]): 0.45%
SMILES: CN(C)Cc1ccccc1Sc1cc(F)c(Cl)cc1N
